This is an account of results in ChEMBL document CHEMBL1127410, “Dipeptide phosphonates as inhibitors of dipeptidyl peptidase IV” (J Med Chem, 1994).

A word on the half-life: it is the time in which the quantity being followed falls by half. The low end stands for fast loss, the high end for slow loss.

A value given as a limit tells only on which side of the number the result lay.

System in one data set: not listed separately
Briefly: Half life for the spontaneous hydrolysis in buffer was measured. The format is ADME. A digest of the protocol:
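Inhibitor (0.1 mM final) in 0.05 M Tris pH 7.8 with 10% v/v Me2SO. Spontaneous hydrolysis followed as absorbance rise at 270 nm (phenoxy), 280 nm (4-chlorophenoxy) or 277 nm (4-fluorophenoxy). Half-lives from first-order plots of ln(Af − At) vs time, Af being final absorbance of monophenyl ester plus phenol.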
`C[C@H](N)C(=O)N1CCCCC1P(=O)(Oc1ccc(F)cc1)Oc1ccc(F)cc1` (some centres not stated) showed a half-life of 2.83 days.
The same measure, in the same setting: the figure for `C[C@H](N)C(=O)N1CCCCC1P(=O)(Oc1ccccc1)Oc1ccccc1` (some centres not stated) is over 3 days; for `NCCCC[C@H](N)C(=O)N1CCCCC1P(=O)(Oc1ccccc1)Oc1ccccc1` (some centres not stated) it is over 2 days.
On the same count and under the same terms, the figure for `C[C@H](N)C(=O)N1CCC[C@H]1P(=O)(Oc1ccccc1)Oc1ccccc1.Cl` is 0.963 days.
The same measure, in the same setting: the same measure for `C[C@H](N)C(=O)N1CCC[C@H]1P(=O)(Oc1ccc(Cl)cc1)Oc1ccc(Cl)cc1`: 0.221 days; for `Br.Br.NCCCC[C@H](N)C(=O)N1CCC[C@H]1P(=O)(Oc1ccccc1)Oc1ccccc1`: 2.17 days; for `C[C@H](N)C(=O)N1CCCCC1P(=O)(Oc1ccc(Cl)cc1)Oc1ccc(Cl)cc1` (mixture of isomers) [listing 1 of 2 here]: 2.79 days.
`C[C@H](N)C(=O)N1CCCCC1P(=O)(Oc1ccc(Cl)cc1)Oc1ccc(Cl)cc1` (some centres not stated) [listing 1 of 2 here] came in with a T1/2 of over 48 h.

Another data set deals with Cathepsin B (Homo sapiens) (UniProt P07858). Briefly: The second order inhibition rate constant for the compound was measured against cathepsin B; NI-No inhibition after 30 min of incubation of enzyme with inhibitor. The method in brief: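 Cathepsin B incubated with inhibitor in 100 mM KH2PO4, 1.33 mM EDTA, 2.7 mM fresh cysteine pH 6.0, 8-9% Me2SO, 23 °C. Aliquots assayed with Z-Arg-Arg-AMC, fluorescence at ex 380/em 460 nm. kobs from ln v/v0 vs time. NI means no inhibition after 30 min.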
As for `C[C@H](N)C(=O)N1CCCCC1P(=O)(Oc1ccc(Cl)cc1)Oc1ccc(Cl)cc1` (mixture of isomers) [listing 2 of 2 here], the “K obs / 1” value was “No inhibition”.
On the same count and under the same terms, the entry for `C[C@H](N)C(=O)N1CCC[C@H]1P(=O)(Oc1ccccc1)Oc1ccccc1.Cl` is “No inhibition”; for `C[C@H](N)C(=O)N1CCC[C@H]1P(=O)(Oc1ccc(Cl)cc1)Oc1ccc(Cl)cc1` it is “No inhibition”.

A further data set addresses Chymotrypsinogen A (Bos taurus) (UniProt P00766). Briefly: The second order inhibition rate constant for the compound was measured against chymotrypsinogen.
For the molecule `C[C@H](N)C(=O)N1CCCCC1P(=O)(Oc1ccc(Cl)cc1)Oc1ccc(Cl)cc1` (mixture of isomers) [listing 2 of 2 here], the K obs / 1 is 18 M⁻¹ s⁻¹.
The same measure, in the same setting: the same measure for `C[C@H](N)C(=O)N1CCC[C@H]1P(=O)(Oc1ccc(Cl)cc1)Oc1ccc(Cl)cc1`: 26 M⁻¹ s⁻¹.

In a further data set the target is T1, Neutrophil elastase (Homo sapiens) (UniProt P08246).
T1 sequence (whole entry): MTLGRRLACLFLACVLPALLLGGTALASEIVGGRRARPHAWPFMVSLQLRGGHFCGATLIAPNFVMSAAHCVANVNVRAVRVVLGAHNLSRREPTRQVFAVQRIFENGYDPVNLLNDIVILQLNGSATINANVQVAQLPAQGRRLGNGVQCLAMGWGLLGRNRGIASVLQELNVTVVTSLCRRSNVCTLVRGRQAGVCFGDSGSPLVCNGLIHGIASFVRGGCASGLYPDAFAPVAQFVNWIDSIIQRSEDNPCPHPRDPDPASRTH
Briefly: The second order inhibition rate constant for the compound was measured against HLE; NI-No inhibition after 30 min of incubation of enzyme with inhibitor.
In the case of `C[C@H](N)C(=O)N1CCCCC1P(=O)(Oc1ccc(Cl)cc1)Oc1ccc(Cl)cc1` (mixture of isomers) [listing 2 of 2 here], the “K obs / 1” value is “No inhibition”.
The same measure, in the same setting: the entry for `C[C@H](N)C(=O)N1CCC[C@H]1P(=O)(Oc1ccccc1)Oc1ccccc1.Cl` is “No inhibition”.
On to `C[C@H](N)C(=O)N1CCC[C@H]1P(=O)(Oc1ccc(Cl)cc1)Oc1ccc(Cl)cc1`, for which the “K obs / 1” value was “No inhibition”.

The target in another data set is T2, Papain (Carica papaya) (UniProt P00784).
T2 sequence (whole entry): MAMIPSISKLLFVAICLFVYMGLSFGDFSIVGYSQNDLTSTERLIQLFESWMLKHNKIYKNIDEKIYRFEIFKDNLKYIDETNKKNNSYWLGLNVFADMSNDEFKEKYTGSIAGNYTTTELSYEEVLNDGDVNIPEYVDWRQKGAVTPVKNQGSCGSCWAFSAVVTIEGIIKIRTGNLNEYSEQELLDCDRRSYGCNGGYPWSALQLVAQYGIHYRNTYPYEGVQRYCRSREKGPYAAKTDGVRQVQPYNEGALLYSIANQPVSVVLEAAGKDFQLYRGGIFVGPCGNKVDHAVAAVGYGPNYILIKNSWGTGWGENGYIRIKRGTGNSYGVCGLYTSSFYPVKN
Briefly: The second order inhibition rate constant for the compound was measured against papain; NI-No inhibition after 30 min of incubation of enzyme with inhibitor. The method in brief: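 Papain incubated with inhibitor in 50 mM Tris-HCl, 2 mM EDTA, 5 mM fresh cysteine pH 7.5, 8-9% Me2SO, 23 °C. Aliquots assayed with Bz-Arg-AMC, fluorescence at ex 380/em 460 nm. kobs from ln v/v0 vs time. NI means no inhibition after 30 min.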
With `C[C@H](N)C(=O)N1CCCCC1P(=O)(Oc1ccc(Cl)cc1)Oc1ccc(Cl)cc1` (mixture of isomers) [listing 2 of 2 here], the “K obs / 1” value was “No inhibition”.
On to `C[C@H](N)C(=O)N1CCC[C@H]1P(=O)(Oc1ccccc1)Oc1ccccc1.Cl`, for which the “K obs / 1” value was “No inhibition”.
Same read-out and setting: the entry for `C[C@H](N)C(=O)N1CCC[C@H]1P(=O)(Oc1ccc(Cl)cc1)Oc1ccc(Cl)cc1` is “No inhibition”.

In a further data set the target is T3, Chymotrypsin-like elastase family member 2A (Sus scrofa) (UniProt P08419).
T3 sequence (whole entry): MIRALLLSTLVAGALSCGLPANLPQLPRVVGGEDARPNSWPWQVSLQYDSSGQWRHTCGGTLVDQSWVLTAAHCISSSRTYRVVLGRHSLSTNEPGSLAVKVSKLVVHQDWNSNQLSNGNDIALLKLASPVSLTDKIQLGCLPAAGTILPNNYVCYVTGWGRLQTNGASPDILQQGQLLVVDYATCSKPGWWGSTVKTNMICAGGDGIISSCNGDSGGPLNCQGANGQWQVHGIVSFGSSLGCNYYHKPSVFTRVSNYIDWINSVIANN
Briefly: The second order inhibition rate constant for the compound was measured against PPE; NI-No inhibition after 30 min of incubation of enzyme with inhibitor.
For the molecule `C[C@H](N)C(=O)N1CCCCC1P(=O)(Oc1ccc(Cl)cc1)Oc1ccc(Cl)cc1` (mixture of isomers) [listing 2 of 2 here], the “K obs / 1” value is “No inhibition”.
Still for that read-out and setting: the entry for `C[C@H](N)C(=O)N1CCC[C@H]1P(=O)(Oc1ccccc1)Oc1ccccc1.Cl` is “No inhibition”; for `C[C@H](N)C(=O)N1CCC[C@H]1P(=O)(Oc1ccc(Cl)cc1)Oc1ccc(Cl)cc1` it is “No inhibition”.

The target of another data set is T4, Choline O-acetyltransferase (Rattus norvegicus) (UniProt P32738).
T4 sequence (whole entry): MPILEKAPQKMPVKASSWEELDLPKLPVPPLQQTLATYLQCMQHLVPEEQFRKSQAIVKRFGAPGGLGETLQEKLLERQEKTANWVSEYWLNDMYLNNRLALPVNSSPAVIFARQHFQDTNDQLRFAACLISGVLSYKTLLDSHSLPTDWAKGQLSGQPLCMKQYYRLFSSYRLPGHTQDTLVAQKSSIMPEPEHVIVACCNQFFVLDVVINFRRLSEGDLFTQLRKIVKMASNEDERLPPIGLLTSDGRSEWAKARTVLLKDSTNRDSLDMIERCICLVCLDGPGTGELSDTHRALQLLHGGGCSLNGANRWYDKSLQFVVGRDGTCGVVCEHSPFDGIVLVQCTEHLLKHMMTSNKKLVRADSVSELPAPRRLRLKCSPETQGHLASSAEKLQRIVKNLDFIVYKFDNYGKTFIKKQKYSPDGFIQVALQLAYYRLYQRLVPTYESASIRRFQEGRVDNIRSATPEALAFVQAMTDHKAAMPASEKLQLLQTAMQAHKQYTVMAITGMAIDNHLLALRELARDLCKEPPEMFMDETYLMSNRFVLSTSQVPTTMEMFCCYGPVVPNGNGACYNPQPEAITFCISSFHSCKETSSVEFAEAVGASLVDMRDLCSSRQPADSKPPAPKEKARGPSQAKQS
As to `C[C@H](N)C(=O)N1CCC[C@H]1P(=O)(Oc1ccccc1)Oc1ccccc1.Cl`, the “K obs / 1” value was “No inhibition”.

A further data set deals with Chymotrypsinogen A (Bos taurus) (UniProt P00766).
In the case of `C[C@H](N)C(=O)N1CCC[C@H]1P(=O)(Oc1ccccc1)Oc1ccccc1.Cl`, the “K obs / 1” value was “No inhibition”.

The target of another data set is Dipeptidyl peptidase 4 (Homo sapiens) (UniProt P27487).
Sequence of Dipeptidyl peptidase 4 (Homo sapiens) (P27487 whole entry, looked up): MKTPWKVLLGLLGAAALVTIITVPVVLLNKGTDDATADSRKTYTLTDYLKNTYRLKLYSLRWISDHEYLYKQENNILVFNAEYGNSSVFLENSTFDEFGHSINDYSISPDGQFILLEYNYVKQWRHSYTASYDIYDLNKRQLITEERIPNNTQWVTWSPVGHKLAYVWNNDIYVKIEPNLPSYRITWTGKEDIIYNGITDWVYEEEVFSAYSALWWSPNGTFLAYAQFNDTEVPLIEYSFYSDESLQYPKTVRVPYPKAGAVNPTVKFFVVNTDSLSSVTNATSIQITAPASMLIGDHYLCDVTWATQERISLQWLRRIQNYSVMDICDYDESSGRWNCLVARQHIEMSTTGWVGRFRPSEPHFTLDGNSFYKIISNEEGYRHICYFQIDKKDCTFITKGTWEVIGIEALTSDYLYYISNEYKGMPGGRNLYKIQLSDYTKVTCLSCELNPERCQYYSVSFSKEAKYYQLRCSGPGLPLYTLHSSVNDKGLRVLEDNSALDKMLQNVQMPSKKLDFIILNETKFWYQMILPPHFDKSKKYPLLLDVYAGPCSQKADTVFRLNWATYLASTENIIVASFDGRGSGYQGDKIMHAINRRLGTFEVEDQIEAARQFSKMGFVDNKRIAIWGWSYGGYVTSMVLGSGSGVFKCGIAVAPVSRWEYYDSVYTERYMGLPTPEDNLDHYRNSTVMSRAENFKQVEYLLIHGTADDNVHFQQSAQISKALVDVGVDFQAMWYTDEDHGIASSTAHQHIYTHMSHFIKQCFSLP
Molecule `C[C@H](N)C(=O)N1CCCCC1P(=O)(Oc1ccc(Cl)cc1)Oc1ccc(Cl)cc1` (mixture of isomers) [listing 2 of 2 here] came in with a K obs / 1 of 156 M⁻¹ s⁻¹.
`C[C@H](N)C(=O)N1CCCCC1P(=O)(Oc1ccc(Cl)cc1)Oc1ccc(Cl)cc1` (some centres not stated) [listing 2 of 2 here] had a K obs / 1 of 1300 M⁻¹ s⁻¹.
On the same count and under the same terms, the figure for `C[C@H](N)C(=O)N1CCCCC1P(=O)(Oc1ccc(F)cc1)Oc1ccc(F)cc1` (some centres not stated) is 12 M⁻¹ s⁻¹; for `C[C@H](N)C(=O)N1CCCCC1P(=O)(Oc1ccccc1)Oc1ccccc1` (some centres not stated) it is 12.6 M⁻¹ s⁻¹; for `NCCCC[C@H](N)C(=O)N1CCCCC1P(=O)(Oc1ccccc1)Oc1ccccc1` (some centres not stated) it is 4.2 M⁻¹ s⁻¹.
Still for that read-out and setting: the figure for `C[C@H](N)C(=O)N1CCC[C@H]1P(=O)(Oc1ccccc1)Oc1ccccc1.Cl` is 1.2 M⁻¹ s⁻¹; for `C[C@H](N)C(=O)N1CCC[C@H]1P(=O)(Oc1ccc(Cl)cc1)Oc1ccc(Cl)cc1` it is 28 M⁻¹ s⁻¹.
The same measure, in the same setting: the figure for `Br.Br.NCCCC[C@H](N)C(=O)N1CCC[C@H]1P(=O)(Oc1ccccc1)Oc1ccccc1` is 1.7 M⁻¹ s⁻¹.
